Screens from PubChem.
SR-BI DiI inh: inhibitors of SR-BI mediated HDL lipid uptake, primary screen, ldlA[mSR-BI] cells, fluorescence, single point. inhibition, % at 12.5 µM. ldlA[mSR-BI] CHO cells, DiI-HDL uptake fluorescence, 3 h. hit rate 0.96% among 320,000. Scavenger receptor class B member 1 (Mus musculus), Q61009. AID 488896, 2010;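 active = mean replicate inhibition of at least 70% and a set share of replicates each scoring 70 or more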
Target sequence (Q61009 whole entry, looked up): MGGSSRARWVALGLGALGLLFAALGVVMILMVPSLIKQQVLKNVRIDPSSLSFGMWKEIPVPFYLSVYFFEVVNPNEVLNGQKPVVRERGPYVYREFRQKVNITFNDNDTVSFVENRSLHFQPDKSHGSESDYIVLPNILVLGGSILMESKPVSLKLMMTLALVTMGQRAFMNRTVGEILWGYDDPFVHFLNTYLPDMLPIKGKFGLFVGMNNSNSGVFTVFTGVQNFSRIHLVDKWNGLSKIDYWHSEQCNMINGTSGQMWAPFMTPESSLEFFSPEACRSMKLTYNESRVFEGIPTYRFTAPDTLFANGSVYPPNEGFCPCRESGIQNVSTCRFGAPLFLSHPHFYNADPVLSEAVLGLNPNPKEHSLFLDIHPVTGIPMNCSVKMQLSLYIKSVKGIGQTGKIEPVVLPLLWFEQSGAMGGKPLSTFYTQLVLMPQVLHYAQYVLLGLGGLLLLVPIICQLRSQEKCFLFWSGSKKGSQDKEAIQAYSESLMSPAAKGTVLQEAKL
A1 inh: caspase 3/7 activation in MEF A1-2A-BIM cells, primary screen, A1 inhibitor project, cell-based, luminescence, HTS. hit rate 0.066% among 330,000. Caspase-Glo 3/7 luminescence, 3 h; percent of clofoctol response, vehicle zero. caspase activation, % (concentration not given with the values);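 active = over half of replicate activation scores above 10%, or exactly half above 10 with the replicate mean above 10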
H9c2 TAG inh: inhibitors of triacylglycerol accumulation, primary screen, cell-based, uHTS, fluorescence, H9c2. H9c2 cells, Nile Red lipid (TAG) fluorescence; cells loaded with 200 µM oleic acid. inhibition, % at 12.5 µM. hit rate 0.66% among 230,000;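 active = pattern-corrected inhibition of lipid staining of at least 50% with the nuclear-stain viability signal not falling by more than 50%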
SR-BI uptake up: activators of SR-BI mediated DiI-HDL uptake, primary screen, ldlA[mSR-BI] CHO cells, DiI fluorescence; AID 504775, 2011; activation, % at 12.5 µM; 3 h; 100 = double the neutral-control signal; hit rate 0.096% among 320,000;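 active = mean replicate activation of at least 60% and every replicate at or above 60%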
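Material: SR-BI-overexpressing, LDLR-lacking CHO cells | Dosing: Single compound concentration, delivered by pin transfer | Probe or stimulus: Labelled HDL, 10 µg/mL | Signal: Bottom-read cell fluorescence after medium removal, ex 550/em 595 nm | Schedule: 3 h, 37 °C | Evaluation: HDL uptake via cellular fluorescence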
Vif inh: HIV Vif self-association inhibitors, primary screen, imaging, HEK293T, single point; HEK293T cells, Vif self-association by quenched fluorescence, 24 h; inhibition, % at 7.49 µM; hit rate 0.35% among 340,000; AID 602346, 2012; in the data active = inhibition above about 50%, passing the limit was not always enough
Large screens that a line does not name were inactive. Hits are enriched below; roughly 1.6% of the tested compounds scored in any of these assays.

CCC(=O)NC(=S)Nc1ccccc1F	none (no result: H9c2 TAG inh)
Cn1c(N)c(C(=O)COC(=O)c2ccc(Br)o2)c(=O)n(C)c1=O	none (no result: H9c2 TAG inh)
O=C(NNC(=O)c1ccccc1OCc1ccccc1)c1ccccc1O	SR-BI DiI inh 114
CCOC(=O)C1=C(COC(=O)/C=C/c2cc(OC)c(OC)c(OC)c2)NC(=O)NC1C (configuration not stated)	SR-BI DiI inh 81
Cc1ccc(CNC(=O)c2ccc(N3CCC4(CC3)CC(c3cccc(Br)c3)=NO4)c(N)c2)cc1	SR-BI DiI inh 85 (no result: H9c2 TAG inh, Vif inh)
CC(/C=C/c1ccccc1)=N\NC(N)=S	SR-BI DiI inh 77
Cc1cc(=O)oc2cc(OCC(=O)N3CCCc4ccccc43)ccc12	none
Cc1cc(C)cc(OCC(=O)Nc2ccc(N3CCCC3)cc2)c1	SR-BI DiI inh 74.6 (no result: H9c2 TAG inh)
O=C(Nc1cccc(Cl)c1)Nc1nc(-c2ccccc2)cs1	SR-BI DiI inh 75.9
CCCS(=O)(=O)NC(=O)C1(C)CCCN(C(=O)c2cccc(Cl)c2)C1 (configuration not stated)	none (no result: SR-BI DiI inh, A1 inh, SR-BI uptake up)
C=C(C)COc1ccc(-c2n[nH]c(C)c2-c2ccc(OC)c(OC)c2)c(O)c1	H9c2 TAG inh 56
COc1cccc(NC(=O)c2ccc(NS(=O)(=O)c3cccs3)cc2)c1	SR-BI DiI inh 77 (no result: A1 inh)
COCCCN1CN(S(=O)(=O)c2ccc(C)cc2C)c2nc3ccccc3nc21	none (no result: H9c2 TAG inh)
O=C1c2cccc3cccc(c23)C(=O)N1CCN1CCN(C(=S)Nc2ccc(Cl)cc2)CC1	none (no result: H9c2 TAG inh)
Cc1ccc(C(=O)NCCN2C3=NC[C@H](Cc4ccc(O)cc4)N3C[C@H]2Cc2ccc(O)cc2)cc1Br	none
NC(=S)NN=C1CCCCCCCCCC1	SR-BI DiI inh 76 (no result: A1 inh)
CCOC(=O)/C(=N/Nc1ccccc1)c1csc(Nc2ccccc2)n1	SR-BI DiI inh 95 (no result: H9c2 TAG inh, Vif inh)
Cc1cc(/C=C2\C(=N)N3C(SCc4ccccc4)=NSC3=NC2=O)c(C)n1Cc1ccccc1	Vif inh 93 (no result: H9c2 TAG inh)
CCC(=O)Nc1ccc(-c2ccc(NC(=O)CC)c(OC)c2)cc1OC	SR-BI DiI inh 82.9
CCN(CC(=O)Nc1c(F)cccc1F)C(=O)COc1cccc2c1OC(C)(C)C2	none
Nc1ccc(C(=O)Nc2ccccc2C(=O)O)cc1	SR-BI uptake up 84.8
O=C(NCc1ccc(F)cc1)c1ccccc1OCc1ccccc1	none (no result: H9c2 TAG inh)
COc1ccc(NC(=O)CN2C(=O)NC(C)(C3CC3)C2=O)cc1S(=O)(=O)N1CCCCC1 (configuration not stated)	none
CCCCc1cc(=O)oc2cc(OCC(=O)N3CCOCC3)ccc12	none (no result: H9c2 TAG inh)
COCCNC(=S)N(C)[C@H]1C[C@H]2c3cc(-c4ccccc4)ccc3CCN2C(=O)[C@H]1[C@H](C)O	none (no result: SR-BI DiI inh, A1 inh, SR-BI uptake up)
COc1cc(-c2nc(-c3ccccc3)c(-c3ccc(F)cc3)[nH]2)cc2c1OCO2	SR-BI DiI inh 85 (no result: H9c2 TAG inh)
O=C(COc1cccc(C(F)(F)F)c1)Nc1cccc(S(=O)(=O)NC2=NCCCCC2)c1	none (no result: A1 inh)
S=C1Nc2ccccc2CS1	none (no result: SR-BI DiI inh, A1 inh, SR-BI uptake up)
CC1=Nc2ccccc2/C1=C/c1nc(-c2ccc(C)s2)oc1O	SR-BI DiI inh 102.6
CC(C)=CCc1c(O)cc2oc3c(CC=C(C)C)c(O)c(O)c(CC=C(C)C)c3c(=O)c2c1O	SR-BI DiI inh 105 (no result: H9c2 TAG inh)
COc1cccc(C2c3[nH]c4ccccc4c3C[C@H]3C(=O)N(CCCCCO)CC(=O)N23)c1 (some centres not stated)	none (no result: H9c2 TAG inh)
COc1ccc(-c2nnc(SCC(=O)NCc3cccs3)n2C)cc1	none (no result: H9c2 TAG inh)
Cc1ccc(CNC(=O)c2ccc(N3CCC4(CC3)CC(c3cccc(Br)c3)=NO4)c(NC(=O)c3ccc(Br)cc3)c2)cc1	none
CC(C)CC(NC(=O)c1ccc(Cl)cc1)C(=O)OCC(=O)c1ccc2c(c1)NC(=O)CO2 (configuration not stated)	A1 inh 15
COc1ccc(CCNC(=O)c2ccc(N(C)S(=O)(=O)c3ccc(C)cc3)cc2)cc1OC	SR-BI DiI inh 74
O=C(Nc1ccc(-c2csc(Nc3ccccc3)n2)cc1)c1cc([N+](=O)[O-])cc(C(F)(F)F)c1	SR-BI DiI inh 96
O=C1NC(=S)S/C1=C\C=C\c1ccc([N+](=O)[O-])o1	H9c2 TAG inh 51 (no result: A1 inh)
COc1ccc(NC(=O)Cn2ncc(Cl)c(Cl)c2=O)cc1S(=O)(=O)N1CCOCC1	Vif inh 59 (no result: H9c2 TAG inh)
CC(CCc1ccccc1)NC(=O)COC(=O)c1cccnc1Cl (configuration not stated)	none
COc1cc(/C=N/N(C)c2ccccc2)ccc1O	none
O=C(Nc1cnccn1)Nc1ccccc1Cl	Vif inh 51 (no result: H9c2 TAG inh)
CCc1nnc(NC(=O)c2ccc(S(=O)(=O)N3CCc4ccccc4C3)cc2)s1	none
